Results from ChEMBL document CHEMBL1121581, “4-Piperazinyl-10H-thieno[2,3-b][1,5]benzodiazepines as potential neuroleptics” (J Med Chem, 1980).

How the values were obtained:
Mus musculus = assay: Hypothermia in mice after peroral administration; format: functional
[1] = Lethal dose in mice after perorla administration; format: toxicity, organism-based; settings: mouse, in vivo, po
Rattus norvegicus [2] = assay: Compound was assessed for its ability to block a conditioned avoidance response; Dose administered intraperitoneally is 50 mg/kg; 31-50%block; format: functional; settings: route intraperitoneal
How it was run: (§1)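 Shuttle-box conditioned avoidance in Lilly Wistar rats (120–130 g) pretrained to a 5-s buzzer with mild shock after a 1-s failure to respond. Groups of five had 10-min habituation and a 20-min test. Block was taken as shocks received as % of buzzer presentations and graded 0–5. Maximum dose was half the rotarod-disruption ED₅₀.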

Rattus norvegicus [3] = assay: Compound was assessed for its ability to block a conditioned avoidance response; Dose administered perorally is 12.5 mg/kg; 76-99%block; format: functional; settings: route oral
How it was run: (§2)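 Lilly Wistar rats (120–130 g) trained in a shuttle box to cross on a 5-s buzzer, with mild shock if no response within 1 s of buzzer end. Only rats with a high conditioned response were used. Groups of five were dosed orally 1 h 50 min before the session, then habituated 10 min and tested 20 min. Shocks were scored as % of stimuli and graded 0–5.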

Rattus norvegicus [4] = assay: Compound was assessed for its ability to produce catalepsy in rats; Dose administered perorally is 10 mg/kg; Group score is 4-7; format: functional; settings: route oral
How it was run: (§3)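 Groups of eight Lilly Wistar rats (180–190 g) were dosed orally, then checked at 0.5, 1, 1.5, 2, 3, 4 and 5 h. Front paws were placed on a 1.5-cm rod 7 cm above the table, and hold time was recorded up to 20 min. Each rat was scored 0–5 and its maximum scores were summed per group (maximum 40), then graded 0–4.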

Rattus norvegicus [5] = assay: Compound was assessed for its ability to produce catalepsy in rats; Dose administered perorally is 25 mg/kg; Group score is 4-7; format: functional; settings: route oral; how it was run: as §3
Rattus norvegicus [6] = assay: Compound was assessed for its ability to block a conditioned avoidance response; Dose administered perorally is 50 mg/kg; 51-75%block; format: functional; settings: route oral; how it was run: as §2
Rattus norvegicus [7] = assay: Compound was assessed for its ability to block a conditioned avoidance response; Dose administered perorally is 1.25 mg/kg; 51-75%block; format: functional; settings: route oral; how it was run: as §2
Rattus norvegicus [8] = assay: Compound was assessed for its ability to produce catalepsy in rats; Dose administered perorally is 1.25 mg/kg; Group score is 16-30; format: functional; settings: route oral; how it was run: as §3
Rattus norvegicus [9] = assay: Compound was assessed for its ability to produce catalepsy in rats; Dose administered perorally is 8 mg/kg; Group score is 4-7; format: functional; settings: route oral; how it was run: as §3
Rattus norvegicus [10] = assay: Compound was assessed for its ability to block a conditioned avoidance response; Dose administered perorally is 4 mg/kg; 26-30%block; format: functional; settings: route oral; how it was run: as §2
Rattus norvegicus [11] = assay: Compound was assessed for its ability to block a conditioned avoidance response; Dose administered perorally is 30 mg/kg; Complete block of conditioned & unconditioned response; format: functional; settings: route oral; how it was run: as §2
Rattus norvegicus [12] = assay: Compound was assessed for its ability to block a conditioned avoidance response; Dose administered perorally is 8 mg/kg; 76-99%block; format: functional; settings: route oral; how it was run: as §2
Rattus norvegicus [13] = assay: Compound was assessed for its ability to block a conditioned avoidance response; Dose administered perorally is 10 mg/kg; 31-50%block; format: functional; settings: route oral; how it was run: as §2
Rattus norvegicus [14] = assay: Compound was assessed for its ability to produce catalepsy in rats; Dose administered perorally is 12.5 mg/kg; Group score is 8-15; format: functional; settings: route oral; how it was run: as §3
Rattus norvegicus [15] = assay: Compound was assessed for its ability to produce catalepsy in rats; Dose administered perorally is 50 mg/kg; Group score is 0-3; format: functional; settings: route oral; how it was run: as §3
Rattus norvegicus [16] = assay: Compound was assessed for its ability to block a conditioned avoidance response; Dose administered intraperitoneally is 20 mg/kg; 31-50%block; format: functional; settings: route intraperitoneal; how it was run: as §1
Rattus norvegicus [17] = assay: Compound was assessed for its ability to produce catalepsy in rats; Dose administered perorally is 12 mg/kg; Group score is 8-15; format: functional; settings: route oral; how it was run: as §3
Rattus norvegicus [18] = assay: Compound was assessed for its ability to block a conditioned avoidance response; Dose administered perorally is 6 mg/kg; 51-75%block; format: functional; settings: route oral; how it was run: as §2
Rattus norvegicus [19] = assay: Compound was assessed for its ability to produce catalepsy in rats; Dose administered perorally is 60 mg/kg; Group score is 8-15; format: functional; settings: route oral; how it was run: as §3
Rattus norvegicus [20] = assay: Compound was assessed for its ability to produce catalepsy in rats; Dose administered subcutaneously is 30 mg/kg; Group score is 4-7; format: functional; settings: route subcutaneous
Rattus norvegicus [21] = assay: Compound was assessed for its ability to block a conditioned avoidance response; Dose administered intraperitoneally is 20 mg/kg; 26-30%block; format: functional; settings: route intraperitoneal; how it was run: as §1
Rattus norvegicus [22] = assay: Compound was assessed for its ability to block a conditioned avoidance response; Dose administered intraperitoneally is 40 mg/kg; 26-30%block; format: functional; settings: route intraperitoneal; how it was run: as §1
Rattus norvegicus [23] = assay: Compound was assessed for its ability to block a conditioned avoidance response; Dose administered intraperitoneally is 50 mg/kg; 26-30%block; format: functional; settings: route intraperitoneal; how it was run: as §1
Rattus norvegicus [24] = assay: Compound was assessed for its ability to produce catalepsy in rats; Dose administered perorally is 50 mg/kg; Group score is 8-15; format: functional; settings: route oral; how it was run: as §3
Rattus norvegicus [25] = assay: Compound was assessed for its ability to block a conditioned avoidance response; Dose administered perorally is 25 mg/kg; 26-30%block; format: functional; settings: route oral, in the assay text read “31-50%block” for “26-30%block”; how it was run: as §2
Rattus norvegicus [26] = assay: Compound was assessed for its ability to block a conditioned avoidance response; Dose administered perorally is 10 mg/kg; 76-99%block; format: functional; settings: route oral; how it was run: as §2
Rattus norvegicus [27] = assay: Compound was assessed for its ability to produce catalepsy in rats; Dose administered perorally is 10 mg/kg; Group score is 8-15; format: functional; settings: route oral; how it was run: as §3
Rattus norvegicus [28] = assay: Compound was assessed for its ability to produce catalepsy in rats; Dose administered perorally is 80; Group score is 8-15; format: functional
Rattus norvegicus [29] = assay: Compound was assessed for its ability to block a conditioned avoidance response; Dose administered perorally is 30 mg/kg; 51-75%block; format: functional; settings: route oral
How it was run: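 Trained Lilly Wistar rats (120–130 g) in a shuttle box, 5-s buzzer with mild shock if no response within 1 s of buzzer end. Only high-responders used; groups of five dosed orally 1 h 50 min before test, 10-min habituation, then 20-min session. Block = shocks as % of stimuli presented, scored 0–5 (3 = 51–75% block).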

Rattus norvegicus [30] = assay: Compound was assessed for its ability to block a conditioned avoidance response; Dose administered intraperitoneally is 40 mg/kg; no significant effect (0-25%block); format: functional; settings: route intraperitoneal; how it was run: as §1

| Compound | EDmin (Mus musculus) [mg/kg] | LD50 [1] [mg/kg] | other results |
| --- | --- | --- | --- |
| CCc1cc2c(s1)Nc1ccc(F)cc1N=C2NCCCN1CCN(C)CC1 | 200 | 400 | Activity (Rattus norvegicus [2]): 2 |
| CCc1cc2c(s1)Nc1ccc(F)cc1N=C2N1CC[N+](C)([O-])CC1 | 25 | 200 | Activity (Rattus norvegicus [3]): 4; Activity (Rattus norvegicus [4]): 1 |
| CSc1ccc2c(c1)N(CCC1CCCCN1C)c1ccccc1S2 (stereo not drawn) [THIORIDAZINE] | 25 | 400 | Activity (Rattus norvegicus [5]): 1; Activity (Rattus norvegicus [6]): 3 |
| O=C(CCCN1CCC(O)(c2ccc(Cl)cc2)CC1)c1ccc(F)cc1 [HALOPERIDOL] | 3 | > 100 | Activity (Rattus norvegicus [7]): 3; Activity (Rattus norvegicus [8]): 3 |
| CCc1cc2c(s1)Nc1cc(F)ccc1N=C2N1CCN(C)CC1 | 12.5 | 150 | Activity (Rattus norvegicus [9]): 1; Activity (Rattus norvegicus [10]): 1 |
| CN1CCN(C2=Nc3cc(F)ccc3Nc3sccc32)CC1 | 25 | > 200 | Activity (Rattus norvegicus [11]): 5 |
| Cc1cc2c(s1)Nc1ccc(F)cc1N=C2N1CCN(C)CC1 [FLUMEZAPINE] | 3 | 200 | Activity (Rattus norvegicus [9]): 1; Activity (Rattus norvegicus [12]): 4 |
| CCc1cc2c(s1)Nc1ccc(F)cc1N=C2N1CCN(CCCO)CC1 | 25 | 400 | Activity (Rattus norvegicus [13]): 2; Activity (Rattus norvegicus [14]): 2 |
| CCc1cc2c(s1)Nc1ccc(F)cc1N=C2NCCN1CCCC1 | 200 | > 400 | Activity (Rattus norvegicus [15]): 0; Activity (Rattus norvegicus [16]): 2 |
| CCc1cc2c(s1)Nc1ccc(F)cc1N=C2N1CCN(C)CC1 | 6.25 | > 200 | Activity (Rattus norvegicus [17]): 2; Activity (Rattus norvegicus [18]): 3 |
| CCc1cc2c(s1)Nc1ccc(F)cc1N=C2N1CCNCC1 | 100 | > 800 | Activity (Rattus norvegicus [19]): 2; Activity (Rattus norvegicus [20]): 1; Activity (Rattus norvegicus [21]): 1 |
| CCc1cc2c(s1)Nc1ccc(F)cc1N=C2NCCN(C)C | 200 | 400 | Activity (Rattus norvegicus [22]): 1 |
| CCc1cc2c(s1)Nc1ccc(F)cc1N=C2NCCCN(C)C | >400 | > 800 | Activity (Rattus norvegicus [23]): 1 |
| CCc1cc2c(s1)Nc1cc(C)ccc1N=C2N1CCN(C)CC1 | 50 | 150 | Activity (Rattus norvegicus [24]): 2; Activity (Rattus norvegicus [25]): 2 |
| CC(C)c1cc2c(s1)Nc1ccc(F)cc1N=C2N1CCN(C)CC1 | 6.25 | 50 | Activity (Rattus norvegicus [26]): 4; Activity (Rattus norvegicus [27]): 2 |
| CN1CCN(C2=Nc3cc(Cl)ccc3Nc3ccccc32)CC1 [CLOZAPINE] | 50 |  | Activity (Rattus norvegicus [28]): 2; Activity (Rattus norvegicus [29]): 3 |
| CCc1cc2c(s1)Nc1ccc(F)cc1N=C2NCCCO | >200 | 400 | Activity (Rattus norvegicus [30]): 0 |
